The target of experiment [1] is T1, Gastrin/cholecystokinin type B receptor (Rattus norvegicus, UniProt P30553).
T1 sequence (P30553 whole entry): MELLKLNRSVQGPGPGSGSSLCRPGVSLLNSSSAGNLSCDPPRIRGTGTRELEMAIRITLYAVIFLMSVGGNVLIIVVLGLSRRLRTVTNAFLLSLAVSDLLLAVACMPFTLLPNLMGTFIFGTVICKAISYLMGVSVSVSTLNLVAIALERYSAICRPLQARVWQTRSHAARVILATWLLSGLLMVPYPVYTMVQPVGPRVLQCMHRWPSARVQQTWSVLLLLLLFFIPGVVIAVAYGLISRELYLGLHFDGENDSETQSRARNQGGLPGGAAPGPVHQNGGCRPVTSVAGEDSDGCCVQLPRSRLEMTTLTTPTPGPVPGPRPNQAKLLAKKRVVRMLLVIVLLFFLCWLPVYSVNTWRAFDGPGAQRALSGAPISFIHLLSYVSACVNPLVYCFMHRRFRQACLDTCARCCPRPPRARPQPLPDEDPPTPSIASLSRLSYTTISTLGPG
The experiment in a line: Displacement of [125I]-BH-CCK-8 from CCK-B receptor in rat cerebral cortex plasma membrane after 1 hr by liquid scintillation counting method. It is filed as cell membranes. The method, boiled down:
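Rat cerebral cortex plasma membrane (100 μg per tube), receptor solubilized in detergent. Non-specific binding defined with 1 μM unlabeled CCK-8s. Bound and free ligand separated on filter mats, counted by liquid scintillation. IC50 by non-linear least-squares fitting.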

Experiment [2] deals with MIA PaCa-2. In words: Cytotoxicity against human MIAPaCa2 cells assessed as reduction in cell viability at 1 to 10 uM after 72 hrs by MTT assay. It is filed as functional, cell-based.
The test system of experiment [3] is MIA PaCa-2. The experiment in a line: Cytotoxicity against human MIAPaCa2 cells assessed as reduction in cell viability after 24 hrs by MTT assay. Format: functional, cell-based. Conditions: MIA PaCa-2, 24 h. The method, boiled down: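 MiaPaca-2 cells seeded at 1000/well, incubated 24 h at 37 °C, 5% CO2, then exposed to varying compound concentrations in 200 μL standard growth medium for 24 h. MTT (5 mg/mL stock in PBS) added for 4 h at 37 °C. Formazan dissolved in DMSO, absorbance read at 540 nm. IC50 taken from dose–response graphs.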

In experiment [4] the target is T2, Gastrin/cholecystokinin type B receptor (Mus musculus) (UniProt P56481).
T2 sequence (whole entry): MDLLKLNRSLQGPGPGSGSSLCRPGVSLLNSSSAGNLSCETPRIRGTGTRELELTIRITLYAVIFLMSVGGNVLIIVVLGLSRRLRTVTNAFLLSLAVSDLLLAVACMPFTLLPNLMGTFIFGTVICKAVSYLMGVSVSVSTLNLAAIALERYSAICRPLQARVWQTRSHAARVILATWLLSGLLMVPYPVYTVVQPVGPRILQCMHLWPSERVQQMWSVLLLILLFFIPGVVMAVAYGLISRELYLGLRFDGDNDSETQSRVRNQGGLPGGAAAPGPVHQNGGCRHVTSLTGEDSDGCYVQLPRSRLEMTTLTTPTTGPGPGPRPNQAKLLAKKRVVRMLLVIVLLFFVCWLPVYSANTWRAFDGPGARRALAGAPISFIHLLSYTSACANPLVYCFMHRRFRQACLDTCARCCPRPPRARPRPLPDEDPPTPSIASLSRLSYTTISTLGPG
In words: Inhibition of CCK-B receptor in lumen perfused albino mouse stomach assessed as reduction in boc-pentagastrin-induced gastric acid secretion after 45 mins relative to control. Format: functional. The method, boiled down:
(§1)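 Whole stomach excised from albino mice (25–30 g), lumen-perfused in an organ bath. Effluent pH monitored continuously with a pH probe. Acid output driven by sub-maximal Boc-pentagastrin (10 nM), measured before and 45 min after incubation with test compound. Percentage inhibition calculated.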

For experiment [5], the target named is T2, Gastrin/cholecystokinin type B receptor (Mus musculus). The experiment in a line: Inhibition of CCK-B receptor in lumen perfused albino mouse stomach assessed as reduction in boc-pentagastrin-induced gastric acid secretion at 300 nM after 45 mins relative to control. It is filed as functional. The method, boiled down:
as §1

For experiment [6], the system named is MIA PaCa-2. The experiment in a line: Inhibition of boc-pentagastrin-induced cell proliferation in human MIAPaCa2 cells at 1 to 10 uM up to 120 hrs by MTT assay. Format: functional, cell-based. The essentials: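 MiaPaca-2 cells seeded at 4000/well in 10% FCS-DMEM, then made quiescent for 24 h in incomplete medium. Boc-pentagastrin and/or antagonist (1 or 10 μM) added in incomplete medium; medium with the same concentrations replaced daily. MTT read after 48–120 h, absorbance at 540 nm. DMSO control at each time point set as 100%.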

In experiment [7] the target is T2, Gastrin/cholecystokinin type B receptor (Mus musculus). In words: Inhibition of CCK-B receptor in lumen perfused albino mouse stomach assessed as reduction in boc-pentagastrin-induced gastric acid secretion at 100 nM after 45 mins relative to control. It is filed as functional. The essentials: as §1
The target is the same in experiment [8]. The experiment in a line: Inhibition of CCK-B receptor in lumen perfused albino mouse stomach assessed as reduction in boc-pentagastrin-induced gastric acid secretion at 1 uM after 45 mins relative to control. Format: functional. The method, boiled down: as §1
Experiment [9] addresses T3, Gastrin/cholecystokinin type B receptor (Homo sapiens, UniProt P32239).
T3 sequence (P32239 whole entry): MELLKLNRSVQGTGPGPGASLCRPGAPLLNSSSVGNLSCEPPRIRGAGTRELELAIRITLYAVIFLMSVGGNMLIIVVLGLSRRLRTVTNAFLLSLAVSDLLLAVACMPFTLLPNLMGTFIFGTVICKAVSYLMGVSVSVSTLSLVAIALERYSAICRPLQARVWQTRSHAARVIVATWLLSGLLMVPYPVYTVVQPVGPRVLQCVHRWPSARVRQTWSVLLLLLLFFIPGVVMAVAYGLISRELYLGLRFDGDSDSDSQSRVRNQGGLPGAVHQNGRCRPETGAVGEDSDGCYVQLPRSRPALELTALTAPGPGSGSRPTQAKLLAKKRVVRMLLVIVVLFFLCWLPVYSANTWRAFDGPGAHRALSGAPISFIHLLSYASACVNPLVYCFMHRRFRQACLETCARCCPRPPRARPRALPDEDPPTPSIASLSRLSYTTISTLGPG
In words: Displacement of [125I]-gastrin17 from CCK-B receptor (unknown origin).

The source of these data is ChEMBL document CHEMBL4261533, “Identification of potent cholecystokinin-B receptor antagonists: synthesis, molecular modeling and anti-cancer activity against pancreatic cancer cells” (Medchemcomm, 2017).

Calls of active or inactive are those of the source. The rule behind the calls is not given here.

As to `Cc1ccc(-n2c(N/N=C3\C(=O)Nc4ccccc43)nc3ccccc3c2=O)cc1`, the figures for the IC50 (in [1]; in the experiment on MIA PaCa-2 [3]) were 0.0565 µM and 10 µM, respectively. Further, the result in the experiment with MIA PaCa-2 [2] was Active. For the same molecule, the inhibition result in experiment [4] was “Dose-dependent effect”; in experiment [5] it was 67%. In addition, the inhibition entry with MIA PaCa-2 [6] is “Active”.
`O=C1Nc2ccccc2/C1=N/Nc1nc2ccccc2c(=O)n1-c1cccc(Cl)c1`: the inhibition is 58% in experiment [7] and “Dose-dependent effect” in experiment [4]. Also, the IC50 came to 0.384 µM in experiment [1] and 92 µM with MIA PaCa-2 [3].
For `CCOc1ccc(-n2c(N/N=C3\C(=O)Nc4ccccc43)nc3ccccc3c2=O)cc1`, in that order: 48%, “Dose-dependent effect”, 0.0174 µM and 80 µM.
Regarding `CCOc1ccc(-n2c(NNC(=S)Nc3ccc(Br)cc3)nc3ccccc3c2=O)cc1`, the results for the inhibition in experiment [7] and in experiment [4] were 39% and “Dose-dependent effect”, respectively. Further, the IC50 came to 0.002 µM in [1] and 10 µM with MIA PaCa-2 [3]. In addition, the outcome in the experiment on MIA PaCa-2 [2] was Active. Further, the inhibition result in the experiment with MIA PaCa-2 [6] is “Active”.
As to `CCOc1ccc(-n2c(NNC(=S)Nc3cccc(C(=O)O)c3)nc3ccccc3c2=O)cc1`, the inhibition was 58% in experiment [7] and “Dose-dependent effect” in experiment [4]. The figures for the IC50 (in [1]; in the experiment on MIA PaCa-2 [3]) were 0.00066 µM and 280 µM, respectively.
Taken in the same sequence, the figures for `CCOc1ccc(NC(=S)NNc2nc3ccccc3c(=O)n2-c2ccc(Cl)cc2)cc1` were 53%, “Dose-dependent effect”, 0.00971 µM and 80 µM.
For `O=C(O)c1cccc(NC(=S)NNc2nc3ccccc3c(=O)n2-c2cccc(Br)c2)c1`, in that order: 62%, “Dose-dependent effect”, 0.00864 µM and 150 µM.
Regarding `O=C(O)c1cccc(NC(=S)NNc2nc3ccccc3c(=O)n2-c2ccccc2)c1`, the values for the IC50 (in [1]; with MIA PaCa-2 [3]) were 0.975 µM and 180 µM, respectively. Also, the inhibition was 48% in experiment [8] and “Dose-dependent effect” in experiment [4].
On to `Cc1cccc(NC(=O)NC2N=C(c3ccccc3)c3ccccc3N(C)C2=O)c1` (stereo not drawn), for which the IC50 in the experiment with MIA PaCa-2 [3] amounted to 0.0018 µM.
In the case of `O=C1Nc2ccccc2/C1=N/Nc1nc2ccccc2c(=O)n1-c1ccc(Cl)cc1`, the inhibition in experiment [7] was 58%; in [4], “Dose-dependent effect”. Moreover, the IC50 in the experiment on MIA PaCa-2 [3] stood at 100 µM.
In turn, `CNc1cccc(NC(=O)NC2N=C(c3ccccn3)c3ccccc3N(CC(=O)C(C)(C)C)C2=O)c1` (stereo not drawn) had an IC50 in experiment [9] of 0.0001 µM.
For `CCOc1ccc(-n2c(NNC(=S)Nc3ccc(Cl)cc3)nc3ccccc3c2=O)cc1`, the values for the inhibition in experiment [7] and in [4] were 58% and “Dose-dependent effect”, respectively. Moreover, the IC50 stood at 0.0115 µM in [1] and 250 µM in the experiment on MIA PaCa-2 [3].
Taken in the same sequence, the figures for `O=C1Nc2ccccc2/C1=N/Nc1nc2ccccc2c(=O)n1-c1cccc(Br)c1` were 62%, “Dose-dependent effect”, 0.0195 µM and 200 µM.
Consider `O=C(O)c1cccc(NC(=S)NNc2nc3ccccc3c(=O)n2-c2ccc(Br)cc2)c1`, for which the inhibition was 39% in experiment [7] and “Dose-dependent effect” in [4]. The values for the IC50 (in [1]; in the experiment on MIA PaCa-2 [3]) were 0.0002 µM and 200 µM, respectively.
